In article PMC9056700 (RSC Advances, 2020):
Like-named read-outs stand apart in the source and are kept apart here. Marks after values point to notes of the source that are not given here.

How the values were obtained:
[1] = VT-1H NMR quantification of the square/folded conformational equilibrium; format: physicochemical; conditions: CH3CN-d3, calculated from ΔG° = ΔH° − TΔS° with van't Hoff parameters
Outline: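 Peptide at about 5.0 mM in CH3CN-d3, with shifts referenced to internal […] (0.00 ppm). Protons assigned by 2D-COSY and ROESY (500 ms mixing time). ΔH° and ΔS° came from a linear van't Hoff plot of ln K versus 1/T, and ΔG° at 298 K was then calculated from these parameters.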

[2] = system: P388 mouse lymphocytic leukemia cells; conditions: cited from earlier work; for ED50: taken from a previous report

| Substance | ΔG° at 298 K (conformational free energy, square to folded form) [1] [kcal/mol] | ED50 ([2]; P388 cells) | cytotoxicity (in words) ([2]; P388 cells, folded reference peptide) | cytotoxicity (in words) [2] |
| --- | --- | --- | --- | --- |
| Ascidiacyclamide [Peptide 1] | 0.523 | 10.5 ^a μg mL^−1 |  |  |
| cyclo(-Ile-alloThr-D-Val-Thz-)2 (head to tail) [dASC] |  | >100 ^h μg mL^−1 | no cytotoxicity | no cytotoxicity |
